Assay outcomes from PubChem BioAssay.
Sampled rows, rich in hits. Any-hit rate of the full collection: about 3%.
iPSC survival up = enhancers of single-cell hiPSC survival, primary screen, ATPlite luminescence | 100% = ROCK inhibitor wells, 0% = DMSO | survival enhancement, % at 20 µM | actives 0.044% (n = 360,000); in the data active means survival enhancement above about 18%;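 further: cells exposed to compounds for 16 hours before the ATP read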
Exocytosis inh = LAMP-1 surface exposure blockers, TALL-104 cells – cell-based, flow cytometry, MLPCN library, primary screen; actives 0.66% (n = 360,000); TALL-104 LAMP-1 surface exposure; cells stimulated with thapsigargin and PMA; inhibition, % at 10 µM; AID 651702, 2012;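 active means inhibition above about 55%, limit read from the data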
MIN6 prolif = inducers of MIN6 beta-cell proliferation, primary screen, ATP luminescence, uHTS; MIN6 cells proliferation, ATPlite luminescence, 48 h; cells starved in 0.2% serum; 100% = growth in 10% serum; proliferation, % at 10 µM; actives 0.29% (n = 330,000);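 active means compounds whose signal lies at least 3.5 SD above the mean of all wells on their plate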;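 further: 0% = DMSO-treated cells in low-serum medium and 100% = 10% serum control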
UBC13 inh = UBC13 polyubiquitin chain formation inhibitors, primary screen, biochemical, TR-FRET, uHTS | AID 485273, 2010 | inhibition, % at 20 µM | actives 0.47% (n = 330,000) | Ubiquitin-conjugating enzyme E2 N (Homo sapiens), P61088; in the data active means inhibition above about 45%, passing the limit was not always enough
Apaf1 inhib = inhibitors of human Apaf-1 apoptosome, primary screen, biochemical, DEVD-Rh110 fluorescence, uHTS | AID 489030, 2010 | inhibition, % at 20 µM | reconstituted apoptosome caspase-3 activity | Apoptotic protease-activating factor 1 (Homo sapiens), O14727 | actives 0.71% (n = 330,000); active means inhibition of at least 40% at 20 µM;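 further: plate controls were DMSO wells for no effect and DEVD-CHO caspase inhibitor wells for full effect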
Target sequence (O14727 whole entry, looked up): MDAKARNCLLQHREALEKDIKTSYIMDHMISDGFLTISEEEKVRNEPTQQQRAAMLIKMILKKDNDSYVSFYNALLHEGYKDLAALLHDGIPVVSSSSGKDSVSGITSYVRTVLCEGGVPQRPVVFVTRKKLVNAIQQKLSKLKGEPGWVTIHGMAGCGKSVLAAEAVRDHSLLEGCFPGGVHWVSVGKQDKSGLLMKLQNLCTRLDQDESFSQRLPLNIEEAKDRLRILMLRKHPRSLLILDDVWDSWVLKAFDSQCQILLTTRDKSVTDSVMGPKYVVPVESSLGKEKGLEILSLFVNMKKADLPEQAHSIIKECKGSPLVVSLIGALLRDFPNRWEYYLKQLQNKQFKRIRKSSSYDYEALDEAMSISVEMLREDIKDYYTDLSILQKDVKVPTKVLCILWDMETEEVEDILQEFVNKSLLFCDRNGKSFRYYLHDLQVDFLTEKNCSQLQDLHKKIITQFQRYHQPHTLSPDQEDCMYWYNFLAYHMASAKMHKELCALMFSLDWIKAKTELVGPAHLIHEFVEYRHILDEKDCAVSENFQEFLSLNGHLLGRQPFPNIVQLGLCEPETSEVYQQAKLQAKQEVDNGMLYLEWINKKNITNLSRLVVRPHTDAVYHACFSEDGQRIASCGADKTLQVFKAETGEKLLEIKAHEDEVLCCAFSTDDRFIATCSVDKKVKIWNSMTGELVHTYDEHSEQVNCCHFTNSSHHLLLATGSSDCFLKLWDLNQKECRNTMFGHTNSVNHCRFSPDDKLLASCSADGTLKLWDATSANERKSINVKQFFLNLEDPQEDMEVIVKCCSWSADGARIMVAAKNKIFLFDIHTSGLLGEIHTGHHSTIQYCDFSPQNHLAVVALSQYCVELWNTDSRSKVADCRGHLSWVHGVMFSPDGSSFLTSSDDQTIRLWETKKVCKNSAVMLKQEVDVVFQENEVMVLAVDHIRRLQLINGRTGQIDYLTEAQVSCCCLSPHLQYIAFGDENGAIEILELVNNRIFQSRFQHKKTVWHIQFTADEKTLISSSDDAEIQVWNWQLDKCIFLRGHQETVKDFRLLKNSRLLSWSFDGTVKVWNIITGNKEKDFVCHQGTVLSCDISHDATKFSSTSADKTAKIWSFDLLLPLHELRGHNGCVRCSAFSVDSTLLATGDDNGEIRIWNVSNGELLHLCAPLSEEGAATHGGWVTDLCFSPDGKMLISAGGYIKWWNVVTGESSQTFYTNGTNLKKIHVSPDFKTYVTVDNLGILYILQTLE
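Assay system: Apoptosome proteins | Medium: pH 7.5 Hepes buffer with CHAPS, BSA, DTT | Also added: Cytochrome c and DEVD-Rh110 substrate | Times: 30 min plus 50 min, RT | Detection: Rhodamine 110 fluorescence at Ex 480/Em 540 nm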
MPTP inh = mitochondrial permeability transition pore inhibitors, primary screen, biochemical, isolated mouse mitochondria, absorbance; Ca2+ swelling absorbance, 30 min; inhibition, % at 10 µM; actives 1.4% (n = 360,000); AID 602449, 2012;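 active means inhibition of 50% or more, scaled per plate between neutral and stimulator controls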;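 further: 0% = DMSO wells given calcium and 100% = 1 mM EGTA wells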
Apaf-1 inh conf = Apaf-1 inhibitors, single-dose retest, confirmation, biochemical, fluorescence, DEVD-Rh110, 20 µM; shares compounds with Apaf1 inhib; reconstituted apoptosome, caspase-3 DEVD-Rh110 fluorescence; inhibition, % at 20 µM; actives 25% (n = 1,800); AID 504614, 2011;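 active means mean inhibition of at least 40% at 20 µM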;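 further: plate controls were DMSO wells for no effect and DEVD-CHO caspase inhibitor control wells for full effect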
Rh110 interf inh = Rh110 fluorescence interference by putative Apaf-1 inhibitors, confirmation, artefact control for Apaf-1 inhibitor project, biochemical, 20 µM; shares compounds with Apaf1 inhib; quenched caspase reaction; activation (fluorescence interference), % at 20 µM; 1,800 tested, under 10 active; AID 504615, 2011;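 active means signal rise of 40% or more at 20 µM, treated as a fluorescence artifact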
Fluor interf inh = fluorescence interference of Apaf-1 inhibitor hits, dose response, artefact control for Apaf-1 inhibitor project | shares compounds with Apaf1 inhib | fluorescence interference counterscreen, Apaf-1 assay format | IC50, µM | 460 tested, under 10 active | AID 588538, 2011; call rule not given here
* hit, by the source's call; nt = no result given.

SMILES	iPSC survival up	Exocytosis inh	MIN6 prolif	UBC13 inh	Apaf1 inhib	MPTP inh	Apaf-1 inh conf	Rh110 interf inh	others
C[C@H](CO)N1C[C@H](C)[C@H](CN(C)C(=O)Nc2cccc(C(F)(F)F)c2)OCc2cnnn2CCCC1=O	1	9	nt	nt	nt	5	nt	nt
COC(=O)CCCC1=CC2=C(c3ccccc3)C(=O)C(C)(OC(=O)C3CCCC3)C(=O)C2=CN1CC(C)C (configuration not stated)	1	0	-1	-47	41*	0	19	4
O=C(NC1CC1)C1=C[C@@H](c2ccc(C(F)(F)F)cc2)C[C@@H](OCCCCO)O1	-1	-2	-5	-2	3	-1	nt	nt
CC(=O)Nc1ccc(S(=O)(=O)NC2=C(N3CCN(c4ccc(F)cc4)CC3)C(=O)c3ccccc3C2=O)cc1	0	0	-3	-70	64*	-2	64*	4	Fluor interf inh=>100
COc1ccc(OC)c(Nc2cc3ccccc3c(=O)[nH]2)c1	3	-12	-6	-102	97*	1	94*	5	Fluor interf inh=>100
c1coc(-c2nnc(-c3ccco3)nn2)c1	0	7	-6	12	84*	2	58*	6	Fluor interf inh=>100
Cc1ccc([C@H]2N[C@]3(CCCN(Cc4ccco4)C3=O)[C@H]3C(=O)N(C)C(=O)[C@@H]23)cc1	0	-2	nt	nt	nt	0	nt	nt
CCNC1=C(Cl)C(=O)c2ccccc2C1=O	3	-2	-5	-389	51*	4	36	5
CC(C)CCCN1C(Nc2ccccc2)=NC[C@@H]1C	1	6	1	-1	0	2	nt	nt
O=C(Nc1ccc(Cl)cc1Cl)NC1CCCC1	-2	0	-3	-15	1	2	nt	nt
O=C1NC(=S)N/C1=C/c1cc2c(cc1[N+](=O)[O-])OCO2	0	-4	-1	-10	88*	-2	81*	1	Fluor interf inh=>100
O=[N+]([O-])c1cc(F)c2cccnc2c1O	0	-5	-5	-99	64*	-4	29	8
CCOC(=O)Nc1ccc(NCc2ccc(F)cc2)nc1N	-4	0	-7	-29	96*	3	53*	4	Fluor interf inh=>100
Nc1ccc(-n2nc3ccccc3n2)cc1	0	-6	-2	5	5	3	nt	nt
Cn1c(NC(=O)c2ccc(Cl)s2)cc(=O)n(C)c1=O	0	-1	-1	3	66*	-1	10	-3
CCOc1ccc(C2C(C(=O)c3ccco3)=C(O)C(=O)N2CCCn2ccnc2)cc1OC (configuration not stated)	2	-6	-1	-12	0	-1	nt	nt
CCN1CCN(c2ccc(S(=O)(=O)N3CCCCC3)cc2NC(=O)/C=C/c2cc(OC)ccc2OC)CC1	0	60*	-7	32	46*	0	15	2
COc1cccc(NC(=O)CN(C)C(=O)c2ccc(Cl)c(S(=O)(=O)N3CCCCCC3)c2)c1	0	0	-5	-7	20	-1	nt	nt
